Reference: ChEMBL document CHEMBL1773065, “Impact of the nature of the substituent at the 3-position of 4H-1,2,4-benzothiadiazine 1,1-dioxides on their opening activity toward ATP-sensitive potassium channels” (J Med Chem, 2011)
The source made the active and inactive calls. No cut-off for these calls is given here.

Legend:
[1] = Inhibition of glucose induced insulin secretion from rat Pancreatic islet assessed as percentage of residual insulin release at 10 uM; type: functional
Method in brief: (§1)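 Isolated rat pancreatic islets incubated with 16.7 mM glucose and drug at 0.1–50 μM. Result is insulin release as a percentage of residual release, mean ± SEM (n).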

[2] = Inhibition of glucose induced insulin secretion from rat Pancreatic islet assessed as percentage of residual insulin release at 50 uM; type: functional; method in brief: as §1
[3] = Inhibition of glucose induced insulin secretion from rat Pancreatic islet assessed as percentage of residual insulin release at 1 uM; type: functional; method in brief: as §1
[4] = Myorelaxant effect in Wistar rat uterus smooth muscle assessed as inhibition of contractions induced by bolus of oxytocin injected in superfusion system at 100 uM; type: functional; set-up: scale not given: the % may be the effect or the level left
Method in brief: (§2)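 Uteri from fed Wistar rats (150–200 g) given diethylstilboestrol dipropionate i.m. the day before. Tissue superfused; after 30 min stabilization, 20 mU oxytocin boluses given every 10 min until contractions (AUC) were constant. Three or more boluses per drug concentration (10, 50, 100 μM). Mean AUC expressed as percentage of the drug-free response.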

[5] = Dissociation constant, pKa of the compound; type: physicochemical
Method in brief: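 pKa determined by UV spectrophotometry at 25 °C. Spectra recorded in aqueous buffers from pH 5 to 12.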

[6] = Inhibition of glucose induced insulin secretion from rat Pancreatic islet assessed as percentage of residual insulin release; type: functional; method in brief: as §1
Rattus norvegicus [7] = species: Rattus norvegicus; assay: Activation of ATP-sensitive potassium channel in rat aorta rings assessed as increased 86Rb outflow at 100 uM in absence of ATP-sensitive potassium channel blocker glibenclamide; type: tissue-based
Method in brief: (§3)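 Prelabeled rat aortic rings perifused throughout with or without 10 μM glibenclamide. Drug applied at 100 μM. Read-out is 86Rb outflow. Four to five individual experiments.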

[8] = Myorelaxant effect in Wistar rat uterus smooth muscle assessed as inhibition of contractions induced by bolus of oxytocin injected in superfusion system at 10 uM; type: functional; set-up: scale not given: the % may be the effect or the level left; method in brief: as §2
[9] = Myorelaxant effect in Wistar rat uterus smooth muscle assessed as inhibition of contractions induced by bolus of oxytocin injected in superfusion system at 50 uM; type: functional; set-up: scale not given: the % may be the effect or the level left; method in brief: as §2
Rattus norvegicus [10] = species: Rattus norvegicus; assay: Activation of ATP-sensitive potassium channel in rat aorta rings assessed as increased 86Rb outflow at 100 uM in presence of 10 uM ATP-sensitive potassium channel blocker glibenclamide; type: tissue-based; method in brief: as §3
[11] = Myorelaxant effect in KCl-induced precontracted rat aorta ring VSMC; type: functional, tissue-based
Method in brief: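 Rat aortic rings precontracted with 30 mM KCl. EC50 is the drug concentration giving 50% relaxation, mean ± SEM (n).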

[12] = Myorelaxant effect in Wistar rat uterus smooth muscle assessed as inhibition of contractions induced by continuous superfusion of oxytocin in presence of 1 uM ATP-sensitive potassium channel blocker glibenclamide; type: functional
Method in brief: (§4)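 Rat uterus continuously superfused with 50 mU/L oxytocin. Mean of three contraction AUCs set as 100%, then drug added at increasing concentrations, with no glibenclamide or with 1 or 10 μM glibenclamide present continuously. EC50 is the concentration giving 50% residual contraction, mean ± SEM (n).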

[13] = Myorelaxant effect in Wistar rat uterus smooth muscle assessed as inhibition of contractions induced by continuous superfusion of oxytocin in absence ATP-sensitive potassium channel blocker glibenclamide; type: functional; method in brief: as §4
[14] = Myorelaxant effect in Wistar rat uterus smooth muscle assessed as inhibition of contractions induced by continuous superfusion of oxytocin in presence of 10 uM ATP-sensitive potassium channel blocker glibenclamide; type: functional; method in brief: as §4
[15] = Inhibition of glucose induced insulin secretion from rat Pancreatic islet assessed as percentage of residual insulin release at 0.1 uM; type: functional
Method in brief: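 Isolated rat pancreatic islets incubated with test drug in the presence of 16.7 mM glucose. Insulin release was measured and expressed as percentage of residual insulin release, given as mean ± SEM with number of determinations (n).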

Rattus norvegicus [16] = species: Rattus norvegicus; assay: Activation of ATP-sensitive potassium channel in rat pancreatic islets assessed as decrease in insulinotropic glucose concentration-mediated cytosolic calcium level by fluorimetry
Rattus norvegicus [17] = species: Rattus norvegicus; assay: Activation of ATP-sensitive potassium channel in glucose and extracellular calcium evoked rat pancreatic islets assessed as increase in 86Rb outflow measured per min at 10 uM
Method in brief: (§5)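 Prelabeled rat pancreatic islets, perifused throughout with 5.6 mM glucose and extracellular Ca2+. Drug added at 10 or 50 μM, then withdrawn. Read-out is the increase in 86Rb outflow rate, in %/min. Six individual experiments.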

Rattus norvegicus [18] = species: Rattus norvegicus; assay: Activation of ATP-sensitive potassium channel in glucose and extracellular calcium evoked rat pancreatic islets assessed as increase in 86Rb outflow measured per min; method in brief: as §5
Rattus norvegicus [19] = species: Rattus norvegicus; assay: Activation of ATP-sensitive potassium channel in extracellular calcium deprived and glucose evoked rat pancreatic islets assessed as reduction in 45Calcium outflow at 50 uM
Rattus norvegicus [20] = species: Rattus norvegicus; assay: Activation of ATP-sensitive potassium channel in glucose and extracellular calcium evoked rat pancreatic islets assessed as reduction in 45Calcium outflow at 50 uM
Rattus norvegicus [21] = species: Rattus norvegicus; assay: Activation of ATP-sensitive potassium channel in glucose and extracellular calcium evoked rat pancreatic islets assessed as reduced 45Calcium outflow at 50 uM in presence of extracellular potassium ion; set-up: scale not given: the % may be the effect or the level left
Method in brief: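 Prelabeled, perifused rat pancreatic islets exposed throughout to 2.8 mM glucose and extracellular Ca2+. Extracellular K+ raised suddenly from 5 to 50 mM, with or without 50 μM drug in the basal medium. Read-out is the magnitude of the increase in 45Ca outflow, in %/min.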

Rattus norvegicus [22] = species: Rattus norvegicus; assay: Activation of ATP-sensitive potassium channel in glucose and extracellular calcium evoked rat pancreatic islets assessed as increased 86Rb outflow at 10 uM by radioisotopic and fluorimetric method in presence of 10 uM ATP-sensitive potassium channel blocker glibenclamide
Method in brief: (§6)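 Prelabeled, perifused rat pancreatic islets in 5.6 mM glucose with extracellular Ca2+. Drug given at 10 or 50 μM with 10 μM glibenclamide present continuously in the medium. Read-out is 86Rb outflow rate. Six individual experiments.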

Rattus norvegicus [23] = species: Rattus norvegicus; assay: Activation of ATP-sensitive potassium channel in glucose and extracellular calcium evoked rat pancreatic islets assessed as increased 86Rb outflow at 50 uM by radioisotopic and fluorimetric method in presence of 10 uM ATP-sensitive potassium channel blocker glibenclamide; method in brief: as §6
Rattus norvegicus [24] = species: Rattus norvegicus; assay: Activation of ATP-sensitive potassium channel in glucose and extracellular calcium evoked rat pancreatic islets assessed as increase in 86Rb outflow measured per min at 50 uM; method in brief: as §5
Rattus norvegicus [25] = species: Rattus norvegicus; assay: Activation of ATP-sensitive potassium channel in glucose and extracellular calcium evoked rat pancreatic islets assessed as decrease in insulin output at 50 uM; conditions: TDE = time-dependent effect

CC(C)SC1=NS(=O)(=O)c2cc(Br)ccc2N1
Activity [1]: 90.3%
Activity [2]: 47.3%

COc1ccc2c(c1)S(=O)(=O)N=C(OC(C)C)N2
Activity [1]: 80.8%

CC(C)CC1=NS(=O)(=O)c2cc(Br)ccc2N1
Activity [1]: 61.8%
Activity [3]: 85.8%

CC(C)CC1=NS(=O)(=O)c2cc(Cl)ccc2N1
Activity [4]: 55%
Activity [1]: 43.2%
pKa [5]: 8.52
IC50 [6]: 5.8 µM
Activity (Rattus norvegicus [7]): Active
Activity [8]: 73.9%
Activity [9]: 64.7%
Activity [2]: 21%
Activity (Rattus norvegicus [10]): inactive
EC50 [11]: 5.8 µM

CC(SC1=NS(=O)(=O)c2cc(Cl)ccc2N1)c1ccccc1 (racemic)
EC50 [12]: 6.8 µM
EC50 [13]: 4.4 µM
EC50 [14]: 24.2 µM
EC50 [11]: 5.4 µM

CC(C)NC1=NS(=O)(=O)c2ccccc2N1
Activity [1]: 34.9%
Activity [3]: 73.7%

Cc1ccc2c(c1)S(=O)(=O)N=C(OC(C)C)N2
Activity [1]: 79.5%

CC(C)OC1=NS(=O)(=O)c2cc(Br)ccc2N1
Activity [1]: 62.5%

CC(C)CSC1=NS(=O)(=O)c2cc(Cl)ccc2N1
EC50 [13]: 13.5 µM
EC50 [11]: 6.2 µM

CC(N/C(=N\C#N)Nc1ccncc1)C(C)(C)C (racemic) [PINACIDIL ANHYDROUS]
Activity [4]: 38.1%
IC50 [6]: 202 µM
Activity [8]: 44.9%
Activity [9]: 42.7%
EC50 [12]: 8.1 µM
EC50 [13]: 1.3 µM
EC50 [14]: 28.3 µM
EC50 [11]: 0.62 µM

CC(C)NC1=NS(=O)(=O)c2ccc(Cl)cc2N1
Activity [1]: 7.5%
Activity [15]: 76.7%
Activity [2]: 6.4%

CC(C)SC1=NS(=O)(=O)c2cc(F)ccc2N1
Activity [1]: 88.7%
Activity [2]: 55.1%

CC(C)SC1=NS(=O)(=O)c2ccc(Cl)cc2N1
Activity [1]: 80.2%
Activity [2]: 44%

CC(C)NC1=NS(=O)(=O)c2cc(Cl)ccc2N1
Activity [4]: 75.6%
IC50 [6]: 0.55 µM
Activity [8]: 94.4%
Activity [9]: 95%

CC1=Nc2ccc(Cl)cc2S(=O)(=O)N1 [DIAZOXIDE]
Activity [4]: 67.7%
IC50 [6]: 18.4 µM
Activity [8]: 93.8%
Activity [9]: 76.3%
EC50 [13]: > 30 µM

CC(C)SC1=NS(=O)(=O)c2ccccc2N1
Activity [1]: 93.9%

CC(C)NC1=NS(=O)(=O)c2cc(F)ccc2N1
Activity [1]: 3.7%
Activity [2]: 3.3%

CC(C)SC1=NS(=O)(=O)c2cc(Cl)c(Cl)cc2N1
Activity [1]: 70%
Activity [2]: 12.9%

Cc1ccc2c(c1)S(=O)(=O)N=C(SC(C)C)N2
Activity [1]: 77%

CC(C)SC1=NS(=O)(=O)c2ccc(Br)cc2N1
Activity [1]: 87%
Activity [2]: 33.8%

CC(C)CC1=NS(=O)(=O)c2cc(F)ccc2N1
Activity [1]: 75.3%

CC(C)[S+]([O-])C1=NS(=O)(=O)c2cc(Cl)ccc2N1 (stereo not given)
Activity [1]: 92.3%
Activity [2]: 89.8%

Cc1ccc2c(c1)S(=O)(=O)N=C(NC(C)C)N2
Activity [1]: 8.5%
Activity [3]: 71.3%
Activity [2]: 3.5%

CC(C)CC1=NS(=O)(=O)c2ccccc2N1
Activity [1]: 85.2%

CC(C)NC1=NS(=O)(=O)c2cc(Br)ccc2N1
Activity [1]: 8.1%
Activity [15]: 91%
Activity [2]: 6.7%

CC(C)OC1=NS(=O)(=O)c2ccccc2N1
Activity [1]: 90.4%

O=S1(=O)N=C(SCc2ccccc2)Nc2ccc(Cl)cc21
EC50 [13]: 11.7 µM
EC50 [11]: 5.4 µM

CC(C)OC1=NS(=O)(=O)c2cc(Cl)ccc2N1
Activity (Rattus norvegicus [16]): Active
Activity [4]: 68.7%
Activity [1]: 77.3%
Activity (Rattus norvegicus [17]): 0.23%
pKa [5]: 8
IC50 [6]: 19.1 µM
Activity [8]: 88%
Activity (Rattus norvegicus [18]): Dose-dependent effect
Activity [9]: 85.8%
Activity (Rattus norvegicus [19]): inactive
Activity [2]: 17.5%
Activity (Rattus norvegicus [20]): Active
Activity (Rattus norvegicus [21]): 1.12%
Activity (Rattus norvegicus [22]): inactive
Activity (Rattus norvegicus [23]): inactive
Activity (Rattus norvegicus [24]): 1.32%
EC50 [11]: 22.7 µM
Activity (Rattus norvegicus [25]): tde

CC(C)OC1=NS(=O)(=O)c2cc(Cl)c(Cl)cc2N1
Activity [1]: 73.7%

CC(C)OC1=NS(=O)(=O)c2cc(F)ccc2N1
Activity [1]: 87.5%
Activity [2]: 44.1%

COc1ccc2c(c1)S(=O)(=O)NC(NC(C)C)=N2
Activity [1]: 8.5%
Activity (Rattus norvegicus [19]): inactive
Activity [2]: 4.4%
Activity (Rattus norvegicus [20]): Active
Activity (Rattus norvegicus [25]): tde

CC(C)SC1=NS(=O)(=O)c2cc(Cl)ccc2N1
Activity [4]: 2.3%
Activity [1]: 104%
pKa [5]: 7.01
IC50 [6]: 50 µM
Activity [8]: 98.8%
Activity [9]: 54.7%
Activity [2]: 51.3%
EC50 [13]: > 30 µM
EC50 [11]: 23 µM
